Bioassay records: PubChem BioAssay, NMMLSC
In the library only some 2.3% were active in any assay of this set; here they are far more common.
MEKK2 WT-MEK5 = modulators of MEK5 binding to wildtype MEKK2, primary screen, biochemical, multiplex bead flow cytometry, Alexa488-MEK5; Mitogen-activated protein kinase kinase kinase 2 (Homo sapiens), Q9Y2U5; Alexa488-MEK5 binding to MEKK2 WT; actives lie on both sides; binding response (% of control), % at 10 µM; 290,000 compounds, 1.1% hits; AID 1531, 2009; in the data active = binding response below about 67% or above about 130%
MEKK3 PB1 HTS = modulators of MEKK3-MEK5 PB1 binding, primary screen, biochemical, wildtype MEKK3, multiplex bead flow cytometry, Alexa488-MEK5; 290,000 compounds, 1.4% hits; Mitogen-activated protein kinase kinase kinase 3 (Homo sapiens), Q99759; bead-based flow cytometry, Alexa488-MEK5 binding to MEKK3; actives lie on both sides; 0 = blocked by unlabeled MEK5, 100 = vehicle; binding response (% of control), % at 10 µM;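 active = binding response more than 3 SD above or below the average of its plate-row segment, actives on both sides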;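 also: Alexa488 bead fluorescence after subtracting the streptavidin-only scavenger bead signal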
Target sequence (Q99759 whole entry, looked up): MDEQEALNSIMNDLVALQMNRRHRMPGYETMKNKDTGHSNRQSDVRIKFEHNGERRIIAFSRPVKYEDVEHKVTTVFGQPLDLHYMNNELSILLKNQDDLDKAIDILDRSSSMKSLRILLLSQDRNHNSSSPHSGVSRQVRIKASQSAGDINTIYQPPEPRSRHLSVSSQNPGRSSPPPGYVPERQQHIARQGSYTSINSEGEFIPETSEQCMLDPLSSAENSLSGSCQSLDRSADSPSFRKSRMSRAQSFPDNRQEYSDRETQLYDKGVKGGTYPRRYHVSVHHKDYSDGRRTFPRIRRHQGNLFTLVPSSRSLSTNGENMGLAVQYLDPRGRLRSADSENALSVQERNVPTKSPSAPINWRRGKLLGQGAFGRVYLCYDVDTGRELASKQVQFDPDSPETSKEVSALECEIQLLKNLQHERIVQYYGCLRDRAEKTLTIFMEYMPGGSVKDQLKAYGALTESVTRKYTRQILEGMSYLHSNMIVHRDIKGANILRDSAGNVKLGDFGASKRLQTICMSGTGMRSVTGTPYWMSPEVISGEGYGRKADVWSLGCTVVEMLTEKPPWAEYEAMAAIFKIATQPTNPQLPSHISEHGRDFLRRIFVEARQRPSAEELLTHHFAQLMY
ABCG2 inh = ABCG2 efflux pump inhibitors, primary screen, multiplex with ABCB1, IgMXP3 cells, flow cytometry; JC-1 efflux; 190,000 compounds, 0.1% hits; inhibition, % at 6.6 µM; Broad substrate specificity ATP-binding cassette transporter ABCG2 (Homo sapiens), Q9UNQ0;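 active = inhibition above 80%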
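Read-out basis: Efflux inhibition in percent versus controls | Test system: ABCG2 IgMXP3 and barcoded ABCB1 CCRF-Adr cell mix | Quantity: 3 million cells/mL in well | Schedule: 10 min at 25 °C | Control set: Nicardipine as high control, DMSO as low control | Reagent: JC-1 as fluorescent efflux pump substrate | Signal: Flow cytometry of retained JC-1 fluorescence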
MEKK2 mut-MEK5 = MEK5 binding signal on mutant MEKK2 PB1, primary screen, biochemical, multiplex bead flow cytometry, Alexa488-MEK5; percent response, % at 10 µM; Alexa488-MEK5 binding to MEKK2 mutant; 290,000 compounds, 0.35% hits; in the data active = percent response above about 24%, passing the limit was not always enough
ABCB1 inh = ABCB1 efflux pump inhibitors, primary screen, cell-based, multiplex, flow cytometry, ABCG2 counter-screen. ATP-dependent translocase ABCB1 (Homo sapiens), P08183. inhibition, % at 6.6 µM. 190,000 compounds, 0.067% hits. CCRF-Adr cells, JC-1 efflux. AID 1326, 2008; in the data active = inhibition above about 40%;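 also: higher value means more JC-1 retained so stronger ABCB1 efflux block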
MEKK2wt confirm = modulators of MEK5 binding to wildtype MEKK2, confirmation, biochemical, single concentration, multiplex bead flow cytometry; AID 1892, 2009; 5,900 compounds, 2.4% hits; binding response (% of control), % at 10 µM; Alexa488-MEK5 binding to MEKK2 WT; actives lie on both sides; shares compounds with MEKK3 PB1 HTS; in the data active = binding response below about 16% or above about 210%; inactive = in between
MEKK2mut-MEK5 = mutant MEKK2 PB1-MEK5 binding signal retest – biochemical, single concentration, multiplex bead flow cytometry, confirmation | shares compounds with MEKK3 PB1 HTS | Alexa488-MEK5 binding to MEKK2 mutant | percent response, % at 10 µM | 5,900 compounds, 2% hits; in the data active = percent response mostly above about 71%, no sharp cut-off; inactive = mostly below about 38%;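 also: higher means compound restores mutant binding toward wildtype level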
MEKK3-MEK5 inh = MEKK3 wild-type PB1 binding to MEK5, inhibitors, confirmation, biochemical, bead multiplex flow cytometry, single concentration, wildtype; shares compounds with MEKK3 PB1 HTS; Alexa488-MEK5 binding to MEKK3; stronger effect = lower value; binding response (% of control), % at 10 µM; 5,900 compounds, 1.8% hits; AID 1894, 2009;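 active = binding response below 72% of control, or above a set upper limit, though filed actives all read lower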
Of the large screens only hits and unclear results are named; the others gave an inactive call (follow-up assays come after a bar, where shown); [ ] = dose if it differs, or a comment.

Cc1cccc(CN2CCC(CNC(=O)Cn3ncc4c([nH]c5ccccc54)c3=O)CC2)c1	none (no result: ABCG2 inh, ABCB1 inh)
CCOC(=O)c1ccc(NS(=O)(=O)c2ccc3oc(=O)[nH]c3c2)cc1	none (no result: ABCG2 inh, ABCB1 inh)
CCn1ncc([N+](=O)[O-])c1C(=O)Nc1ccc(C)c(C)c1	none (no result: ABCG2 inh, ABCB1 inh)
CC(C)=C(NC(=O)c1ccccc1)C(=O)N/N=C/c1ccc(O)cc1	MEKK2 WT-MEK5 19[inhibitor] | MEKK2wt confirm inactive | MEKK2mut-MEK5 inactive | MEKK3-MEK5 inh inactive
C[n+]1cn(CC(O)COCc2ccccc2)c2ccccc21 (configuration not stated)	none (no result: MEKK2 WT-MEK5, MEKK3 PB1 HTS, MEKK2 mut-MEK5)
COc1ccc(/C=N/NC(=O)Cn2cnc3c2c(=O)n(C)c(=O)n3C)c(OC)c1OC	MEKK3 PB1 HTS 71.0[inhibitor] (no result: ABCG2 inh, ABCB1 inh) | MEKK2wt confirm inactive | MEKK2mut-MEK5 inactive | MEKK3-MEK5 inh inactive
COc1ccccc1NC(=O)CSc1nncn1-c1ccccc1	none (no result: ABCG2 inh, ABCB1 inh)
O=C(N/N=C/c1ccc2ncccc2c1)c1cc(-c2cccs2)nc2ccccc12	MEKK2 WT-MEK5 30[inhibitor], MEKK3 PB1 HTS 35[inhibitor] (no result: ABCG2 inh, ABCB1 inh) | MEKK2wt confirm inactive | MEKK2mut-MEK5 inactive | MEKK3-MEK5 inh inactive
O=C(Nc1c(-c2ccccc2)nc2ccccn12)c1ccccc1F	none (no result: ABCG2 inh, ABCB1 inh)
CCCSc1nc(N)cc(=O)[nH]1	MEKK2 WT-MEK5 46[inhibitor], MEKK3 PB1 HTS 35[inhibitor] | MEKK2wt confirm inactive | MEKK2mut-MEK5 inactive | MEKK3-MEK5 inh inactive
Cc1ccc(S(=O)(=O)N2CCCCC2)cc1NC(=O)CSc1nncn1-c1ccccc1	MEKK2 mut-MEK5 107 (no result: MEKK2 WT-MEK5) | MEKK2wt confirm inactive | MEKK2mut-MEK5 inactive | MEKK3-MEK5 inh inactive
CCOc1cccc(-c2c(C(=O)N/N=C/c3ccsc3)nnn2-c2nonc2N)c1	none (no result: ABCG2 inh, ABCB1 inh)
COc1cccc(NC(=O)CSC2=NN3CCCC(=O)N=C3S2)c1	none (no result: ABCG2 inh, ABCB1 inh)
CCN(CC)CCNC(=O)c1cc(-c2ccc(Br)s2)nc2ccccc12	MEKK2 WT-MEK5 141.0, MEKK2 mut-MEK5 43.0 (no result: ABCG2 inh, ABCB1 inh) | MEKK2wt confirm inactive | MEKK2mut-MEK5 inactive | MEKK3-MEK5 inh inactive
COc1ccc(N=C2S/C(=C\c3ccc(Cl)c([N+](=O)[O-])c3)C(=O)N2CCN(C)C)cc1	MEKK2 WT-MEK5 182, MEKK2 mut-MEK5 69 (no result: ABCG2 inh, ABCB1 inh) | MEKK2wt confirm inactive | MEKK2mut-MEK5 inactive | MEKK3-MEK5 inh inactive
OC(CN1CCN(c2ccccn2)CC1)Cn1c2ccc(Cl)cc2c2cc(Cl)ccc21 (configuration not stated)	MEKK2 WT-MEK5 137.0 | MEKK2wt confirm inactive | MEKK2mut-MEK5 inactive | MEKK3-MEK5 inh inactive
O=C(COC(=O)C1COc2ccccc2O1)Nc1cccc(S(=O)(=O)N2CCCCC2)c1 (configuration not stated)	none
CCC(=O)Nc1cccc(C2=NOC3(C2)C[C@H](C(N)=O)N(C(=O)CC#N)C3)c1 (some centres not stated)	MEKK3 PB1 HTS 78[inhibitor] (no result: ABCG2 inh, ABCB1 inh) | MEKK2wt confirm inactive | MEKK2mut-MEK5 inactive | MEKK3-MEK5 inh inactive
Cc1oc(-c2cccc(Cl)c2)nc1CN1CCC(C(=O)N2CCN(c3ccccc3F)CC2)CC1	MEKK2 WT-MEK5 140 | MEKK2wt confirm inactive | MEKK2mut-MEK5 inactive | MEKK3-MEK5 inh inactive
Cc1cccc(N2CCN(C(=S)Nc3ccc4nc(N5CCN(C)CC5)cc(C)c4c3)CC2)c1C	MEKK2 WT-MEK5 47.0[inhibitor], MEKK3 PB1 HTS 30.0[inhibitor] | MEKK2wt confirm inactive | MEKK2mut-MEK5 inactive | MEKK3-MEK5 inh inactive
CN1CCN(CCCN2c3ccccc3Sc3ccc(C(F)(F)F)cc32)CC1	MEKK2 WT-MEK5 168.0 | MEKK2wt confirm inactive | MEKK2mut-MEK5 inactive | MEKK3-MEK5 inh inactive
